Data from ChEMBL document CHEMBL4219109, “Design, synthesis and biological evaluation of novel hydroxamic acid based histone deacetylase 6 selective inhibitors bearing phenylpyrazol scaffold as surface recognition motif” (Bioorg Med Chem, 2018).

Tests used:
[1] = test system: HepG2; test: Potency index, ratio of vorinostat GI50 to compound GI50 for human HepG2 cells; type: functional
[2] = test system: A549; test: Antiproliferative activity against human A549 cells after 96 hrs by MTT assay; type: functional; details: Homo sapiens, A549, 96 h
In short: (§1)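 Cells from Shanghai Cell Bank; A549 grown in high-glucose DMEM and HepG2 in MEM, both with 10% FBS plus penicillin/streptomycin, at 37°C in 5% CO₂. Seeded at 1.5-3.5×10⁴ cells/well for 24 h, then given graded compound concentrations for 96 h. MTT solution (2 mg/mL) added for 4 h, formazan dissolved in DMSO, A570 read. Growth expressed as treated/untreated cell number ratio.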

[3] = molecular target: T1, Histone deacetylase 8 (Homo sapiens, UniProt Q9BY41); test: (§2) Inhibition of full length recombinant human C-terminal His-tagged HDAC8 expressed in baculovirus infected sf9 cells using Boc-Lys-(TFA)-AMC as substrate preincubated for 15 mins followed by substrate addition measured after 60 mins by fluorescence assay
T1 sequence (Q9BY41 whole entry): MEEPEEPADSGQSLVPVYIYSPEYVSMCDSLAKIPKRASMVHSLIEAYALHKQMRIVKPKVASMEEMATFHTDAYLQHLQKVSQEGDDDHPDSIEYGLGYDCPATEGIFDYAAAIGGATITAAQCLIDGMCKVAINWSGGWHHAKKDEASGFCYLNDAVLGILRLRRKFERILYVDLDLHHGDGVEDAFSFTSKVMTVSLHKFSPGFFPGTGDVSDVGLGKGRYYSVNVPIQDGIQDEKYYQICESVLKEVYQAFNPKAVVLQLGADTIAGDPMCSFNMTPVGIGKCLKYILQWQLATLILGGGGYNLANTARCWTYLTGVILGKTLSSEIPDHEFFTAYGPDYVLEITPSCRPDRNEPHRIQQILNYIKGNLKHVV

[4] = molecular target: Histone deacetylase 1 (Homo sapiens, UniProt Q13547); test: Inhibition of full length recombinant human C-terminal FLAG/His-tagged HDAC1 expressed in baculovirus infected sf9 cells using Boc-Lys-(Ac)-AMC as substrate preincubated for 15 mins followed by substrate addition measured after 60 mins by fluorescence assay
[5] = molecular target: Histone deacetylase; test: Inhibition of HDAC in human HeLa nuclear extract using Boc-Lys-(Ac)-AMC as substrate preincubated for 15 mins followed by substrate addition measured after 60 mins by fluorescence assay; type: protein assay
[6] = molecular target: Histone deacetylase 3/Nuclear receptor corepressor 2 (HDAC3/NCoR2) (Homo sapiens, UniProt O15379); test: as §2, with “HDAC3/N-terminal GST-tagged NCOR2 (395 to 489 residues)” for “HDAC8”, “Boc-Lys-(Ac)-AMC” for “Boc-Lys-(TFA)-AMC”
[7] = molecular target: Histone deacetylase 2 (Homo sapiens, UniProt Q92769); test: Inhibition of full length recombinant human C-terminal His-tagged HDAC2 expressed in baculovirus infected sf9 cells using Boc-Lys-(Ac)-AMC as substrate preincubated for 15 mins followed by substrate addition measured after 60 mins by fluorescence assay
[8] = molecular target: T2, Protein deacetylase HDAC6 (Homo sapiens, UniProt Q9UBN7); test: Inhibition of full length recombinant human N-terminal GST-tagged HDAC6 expressed in baculovirus infected sf9 cells using Boc-Lys-(Ac)-AMC as substrate preincubated for 15 mins followed by substrate addition measured after 60 mins by fluorescence assay
T2 sequence (Q9UBN7 whole entry): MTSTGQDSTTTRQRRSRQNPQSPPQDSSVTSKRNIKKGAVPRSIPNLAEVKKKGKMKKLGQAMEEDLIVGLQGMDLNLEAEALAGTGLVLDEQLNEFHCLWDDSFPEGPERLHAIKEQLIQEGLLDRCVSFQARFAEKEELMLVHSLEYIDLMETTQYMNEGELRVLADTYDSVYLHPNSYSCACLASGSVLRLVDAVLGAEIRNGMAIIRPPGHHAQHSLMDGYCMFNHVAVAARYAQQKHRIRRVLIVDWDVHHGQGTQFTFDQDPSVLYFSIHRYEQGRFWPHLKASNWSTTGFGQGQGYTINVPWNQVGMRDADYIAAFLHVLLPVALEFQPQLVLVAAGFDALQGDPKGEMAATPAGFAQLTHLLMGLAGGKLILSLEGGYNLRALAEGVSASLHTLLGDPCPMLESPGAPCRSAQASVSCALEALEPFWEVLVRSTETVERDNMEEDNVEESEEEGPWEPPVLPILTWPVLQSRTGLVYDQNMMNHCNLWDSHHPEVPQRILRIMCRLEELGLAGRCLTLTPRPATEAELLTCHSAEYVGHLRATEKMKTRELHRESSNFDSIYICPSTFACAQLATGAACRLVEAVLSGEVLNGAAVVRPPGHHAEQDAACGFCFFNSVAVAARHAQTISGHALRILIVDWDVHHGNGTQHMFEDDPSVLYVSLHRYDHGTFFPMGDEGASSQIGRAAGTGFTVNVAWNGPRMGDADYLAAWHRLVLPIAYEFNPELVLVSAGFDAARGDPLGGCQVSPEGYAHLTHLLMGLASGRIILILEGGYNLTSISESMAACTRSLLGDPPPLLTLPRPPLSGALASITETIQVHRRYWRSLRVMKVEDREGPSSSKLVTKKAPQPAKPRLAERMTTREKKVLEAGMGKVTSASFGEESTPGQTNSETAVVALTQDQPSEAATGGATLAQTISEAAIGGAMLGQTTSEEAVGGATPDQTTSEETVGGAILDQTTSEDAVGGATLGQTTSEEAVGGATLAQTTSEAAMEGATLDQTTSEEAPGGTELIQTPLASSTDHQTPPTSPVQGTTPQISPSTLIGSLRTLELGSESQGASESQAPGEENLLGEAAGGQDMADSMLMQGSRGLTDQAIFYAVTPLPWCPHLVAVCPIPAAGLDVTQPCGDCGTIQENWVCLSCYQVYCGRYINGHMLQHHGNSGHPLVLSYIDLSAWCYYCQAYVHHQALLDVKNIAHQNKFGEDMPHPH

[9] = test system: HepG2; test: Antiproliferative activity against human HepG2 cells after 96 hrs by MTT assay; type: functional; details: Homo sapiens, HepG2, 96 h; in short: as §1

Histone deacetylase 1, sequence (Q13547 whole entry): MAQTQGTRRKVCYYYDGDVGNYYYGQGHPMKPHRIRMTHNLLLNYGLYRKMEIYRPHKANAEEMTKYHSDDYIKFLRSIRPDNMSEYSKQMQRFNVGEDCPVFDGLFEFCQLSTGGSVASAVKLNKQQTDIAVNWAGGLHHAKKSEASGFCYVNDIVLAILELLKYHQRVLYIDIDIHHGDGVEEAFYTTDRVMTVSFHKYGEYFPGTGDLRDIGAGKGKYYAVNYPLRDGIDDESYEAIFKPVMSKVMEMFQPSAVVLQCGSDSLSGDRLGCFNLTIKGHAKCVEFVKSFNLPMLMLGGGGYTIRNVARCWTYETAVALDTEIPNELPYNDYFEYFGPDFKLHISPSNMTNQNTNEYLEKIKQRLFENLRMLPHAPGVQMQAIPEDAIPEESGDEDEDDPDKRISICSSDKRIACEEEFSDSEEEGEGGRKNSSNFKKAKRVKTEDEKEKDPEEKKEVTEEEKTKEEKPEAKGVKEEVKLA
Histone deacetylase 2, sequence (Q92769 whole entry): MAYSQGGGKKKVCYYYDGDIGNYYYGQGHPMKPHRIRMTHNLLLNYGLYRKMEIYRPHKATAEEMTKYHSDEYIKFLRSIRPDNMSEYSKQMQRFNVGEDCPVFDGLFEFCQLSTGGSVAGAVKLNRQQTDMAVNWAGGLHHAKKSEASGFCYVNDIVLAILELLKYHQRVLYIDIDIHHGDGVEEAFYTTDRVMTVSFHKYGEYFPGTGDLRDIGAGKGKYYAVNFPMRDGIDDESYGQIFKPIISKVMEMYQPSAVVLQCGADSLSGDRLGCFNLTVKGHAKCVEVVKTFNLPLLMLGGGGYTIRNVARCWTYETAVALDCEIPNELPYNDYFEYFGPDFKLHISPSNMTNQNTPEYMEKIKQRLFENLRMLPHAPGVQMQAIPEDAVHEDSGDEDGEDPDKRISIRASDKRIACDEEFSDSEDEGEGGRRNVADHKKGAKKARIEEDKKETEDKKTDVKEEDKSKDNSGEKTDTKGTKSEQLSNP
Histone deacetylase 3/Nuclear receptor corepressor 2 (HDAC3/NCoR2), sequence (O15379 whole entry, the tested form may be a part): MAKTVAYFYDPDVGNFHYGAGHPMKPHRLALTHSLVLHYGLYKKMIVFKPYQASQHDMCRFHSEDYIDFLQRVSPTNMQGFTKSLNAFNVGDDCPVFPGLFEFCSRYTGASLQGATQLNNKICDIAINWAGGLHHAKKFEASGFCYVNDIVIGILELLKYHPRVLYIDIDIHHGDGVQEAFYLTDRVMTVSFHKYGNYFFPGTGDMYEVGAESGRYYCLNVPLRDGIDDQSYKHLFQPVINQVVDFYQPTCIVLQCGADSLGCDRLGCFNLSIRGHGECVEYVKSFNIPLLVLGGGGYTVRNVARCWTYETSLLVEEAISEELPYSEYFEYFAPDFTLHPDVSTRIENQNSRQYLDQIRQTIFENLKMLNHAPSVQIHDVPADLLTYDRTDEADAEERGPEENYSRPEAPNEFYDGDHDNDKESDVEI
Histone deacetylase 3/Nuclear receptor corepressor 2 (HDAC3/NCoR2), sequence (Q9Y618 whole entry, further chain, the tested form may be a part): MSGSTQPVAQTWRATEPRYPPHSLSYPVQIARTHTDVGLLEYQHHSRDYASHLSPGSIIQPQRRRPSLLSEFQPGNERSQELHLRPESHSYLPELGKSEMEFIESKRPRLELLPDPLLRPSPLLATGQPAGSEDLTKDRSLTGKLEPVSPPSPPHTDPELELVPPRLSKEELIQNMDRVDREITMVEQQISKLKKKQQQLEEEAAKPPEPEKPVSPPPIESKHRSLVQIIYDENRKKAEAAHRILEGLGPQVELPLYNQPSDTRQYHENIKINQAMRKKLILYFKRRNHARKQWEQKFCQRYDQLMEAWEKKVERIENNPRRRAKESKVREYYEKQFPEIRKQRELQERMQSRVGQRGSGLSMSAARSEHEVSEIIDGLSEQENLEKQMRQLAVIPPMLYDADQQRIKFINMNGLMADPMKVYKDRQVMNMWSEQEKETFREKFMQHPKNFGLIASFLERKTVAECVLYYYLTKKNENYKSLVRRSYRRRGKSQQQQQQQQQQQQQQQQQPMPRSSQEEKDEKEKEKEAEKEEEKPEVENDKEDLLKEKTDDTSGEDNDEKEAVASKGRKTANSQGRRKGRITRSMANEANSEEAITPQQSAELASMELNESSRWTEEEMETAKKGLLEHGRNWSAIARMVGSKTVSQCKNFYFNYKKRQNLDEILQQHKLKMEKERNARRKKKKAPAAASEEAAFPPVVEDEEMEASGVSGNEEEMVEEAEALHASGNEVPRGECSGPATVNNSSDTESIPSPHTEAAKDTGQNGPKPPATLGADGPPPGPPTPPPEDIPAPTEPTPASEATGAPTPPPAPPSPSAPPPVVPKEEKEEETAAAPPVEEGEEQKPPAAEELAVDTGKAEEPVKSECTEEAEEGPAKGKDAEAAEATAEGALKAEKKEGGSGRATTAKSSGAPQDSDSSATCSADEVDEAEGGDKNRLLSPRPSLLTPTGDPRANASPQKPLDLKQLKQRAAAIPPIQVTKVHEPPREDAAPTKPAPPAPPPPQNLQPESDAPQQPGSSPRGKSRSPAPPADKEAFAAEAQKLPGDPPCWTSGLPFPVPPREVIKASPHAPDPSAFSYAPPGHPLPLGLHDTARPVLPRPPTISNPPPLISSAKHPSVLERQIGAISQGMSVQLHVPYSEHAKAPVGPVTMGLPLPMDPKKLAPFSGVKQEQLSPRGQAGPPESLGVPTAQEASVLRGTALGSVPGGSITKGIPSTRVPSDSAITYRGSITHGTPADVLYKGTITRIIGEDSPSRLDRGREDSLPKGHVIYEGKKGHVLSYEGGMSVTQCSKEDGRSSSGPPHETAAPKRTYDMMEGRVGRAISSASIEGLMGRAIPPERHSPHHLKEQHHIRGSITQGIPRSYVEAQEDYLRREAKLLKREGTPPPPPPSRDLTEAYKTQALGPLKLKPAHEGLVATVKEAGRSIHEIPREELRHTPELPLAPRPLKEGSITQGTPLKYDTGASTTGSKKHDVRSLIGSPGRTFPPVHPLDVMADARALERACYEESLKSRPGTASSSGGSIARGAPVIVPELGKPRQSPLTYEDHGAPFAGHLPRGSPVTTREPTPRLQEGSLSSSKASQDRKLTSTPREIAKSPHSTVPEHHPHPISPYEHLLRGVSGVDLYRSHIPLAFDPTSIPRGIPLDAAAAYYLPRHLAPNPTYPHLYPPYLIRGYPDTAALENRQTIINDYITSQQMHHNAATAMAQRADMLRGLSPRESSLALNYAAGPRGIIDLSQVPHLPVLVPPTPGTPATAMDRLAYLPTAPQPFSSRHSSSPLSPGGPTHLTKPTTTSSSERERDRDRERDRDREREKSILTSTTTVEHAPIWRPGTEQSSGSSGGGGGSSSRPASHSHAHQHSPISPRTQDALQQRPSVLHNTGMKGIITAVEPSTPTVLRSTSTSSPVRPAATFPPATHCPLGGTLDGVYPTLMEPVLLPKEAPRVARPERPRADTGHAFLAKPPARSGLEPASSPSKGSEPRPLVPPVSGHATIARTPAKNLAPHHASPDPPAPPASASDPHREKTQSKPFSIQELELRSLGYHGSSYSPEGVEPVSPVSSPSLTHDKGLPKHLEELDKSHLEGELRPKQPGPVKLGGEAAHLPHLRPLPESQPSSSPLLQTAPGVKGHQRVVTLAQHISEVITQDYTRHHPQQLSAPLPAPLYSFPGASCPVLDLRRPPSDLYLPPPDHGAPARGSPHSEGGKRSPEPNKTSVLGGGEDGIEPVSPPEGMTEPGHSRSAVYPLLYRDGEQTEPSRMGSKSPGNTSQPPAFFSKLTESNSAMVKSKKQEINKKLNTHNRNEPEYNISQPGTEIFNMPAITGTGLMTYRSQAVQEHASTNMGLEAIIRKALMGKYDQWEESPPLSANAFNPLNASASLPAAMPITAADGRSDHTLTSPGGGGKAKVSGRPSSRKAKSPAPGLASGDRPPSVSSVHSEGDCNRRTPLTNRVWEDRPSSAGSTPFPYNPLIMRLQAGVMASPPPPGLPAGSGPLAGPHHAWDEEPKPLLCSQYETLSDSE

Row | GI50 [2] [nM] | IC50 [3] [nM] | IC50 [4] [nM] | IC50 [5] [nM] | IC50 [6] [nM] | IC50 [7] [nM] | IC50 [8] [nM] | GI50 [9] [nM] | SMILES | RatioGI50 [1]
1 | 33000 | > 5000 | 2020 | 1439 | 1200 | 1970 | 20 | 3630 | Cc1cc(-c2ccc(F)cc2)n(Cc2ccc(C(=O)NO)cc2)n1 | 6
2 | 16000 | > 5000 | > 5000 | 3827 | 1940 | 2880 | 167 | 6660 | CCCc1cc(-c2ccc(F)cc2)n(Cc2ccc(C(=O)NO)cc2)n1 | –
3 | > 100000 | > 5000 | 836 | 1139 | 736 | 919 | 359 | > 100000 | Cc1ccc(-c2cc(C(F)(F)F)nn2-c2ccc(C(=O)NO)cc2)cc1 | –
4 | 28100 | > 5000 | 24 | 8 | 36 | 40 | 5 | 20800 | Cc1cc(-c2ccc3c(c2)OCO3)nn1Cc1ccc(C(=O)NO)cc1 | –
5 | 1980 | 2950 | 79 | 43 | 35 | 40 | 22 | 23200 | O=C(CCCCCCNC(=O)c1cc(-c2ccc(F)cc2)[nH]n1)NO | –
6 | 11400 | > 5000 | 480 | 40 | 69 | 114 | 8 | 30000 | Cc1cc(-c2ccc(F)cc2)nn1Cc1ccc(C(=O)NO)cc1 | –
7 | 29300 | > 5000 | 1070 | 1460 | 816 | 635 | 540 | 24000 | Cc1ccc(-c2cc(C(F)(F)F)nn2CCc2ccc(C(=O)NO)cc2)cc1 | –
8 | 15500 | > 5000 | 110 | 33 | 21 | 47 | 16 | 8580 | Cc1ccc(-c2cc(C(F)(F)F)n(Cc3ccc(C(=O)NO)cc3)n2)cc1 | –
9 | 11200 | > 5000 | 133 | 13 | 26 | 41 | 7 | 21200 | Cc1ccc(-c2cc(C)n(Cc3ccc(C(=O)NO)cc3)n2)cc1 | –
